One data set relates to H. influenzae. The conditions noted are these: cited from earlier work.
The conditions of data set [1]: cited from earlier work.
The subject of a further data set is C. trachomatis. The conditions noted are these: cited from earlier work.
The next data set concerns N. meningitidis. Conditions: cited from earlier work.
Data set [2] deals with C. trachomatis serovar L2. Kind of data set: Inclusion forming units. It is filed as cell-based, Chlamydia trachomatis. The conditions noted are these: for inhibitory activity against chlamydiae (Figure 5a): ACP1b at 50 μg/mL, 40 at 50 μg/mL and 5.20 μg/mL.
For a further data set, the system named is E. coli ClpP. The conditions noted are these: cited from earlier work.
A further data set has as its system S. aureus JE2. The experiment in a line: Broth microdilution antibacterial assay, S. aureus JE2. The data set is classed as cell-based, Staphylococcus aureus. Conditions: concentrations up to 256 μg/mL.
Another data set has as its system HEp-2 cells. The experiment in a line: Host cell morphology and viability under phase contrast microscopy. It is filed as cell-based, human. Conditions: 100 μg/mL. A digest of the protocol:
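HEp-2 cells grown in DMEM with 2% L-glutamine and 10% FBS at 37 °C, infected with C. trachomatis L2 at MOI 1. Test compound added in triplicate at 8 hpi. After 16 h (24 h total incubation), host cell morphology and viability inspected by phase contrast microscopy against untreated control cells.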

For another data set, the system named is ClpP. Kind of data set: In vitro casein degradation assay without AAA+ chaperone. The data set is classed as biochemical. The conditions noted are these: FITC-casein 20 μM, 32°C, 3 h.
Data set [3] addresses recombinant ClpP from E. coli (Escherichia coli, UniProt P0A6G7). The experiment in a line: In vitro casein degradation assay, E. coli ClpP. Conditions: 1 or 0.1 (40 only) μM ClpP. The data set is classed as biochemical.
For a further data set, the target named is human ClpP (Homo sapiens, UniProt Q16740). Kind of data set: In vitro casein degradation assay, human ClpP. The conditions noted are these: 1 μM ClpP. The data set is classed as biochemical. A digest of the protocol: (§1)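 Human or mouse ClpP ORF minus the mitochondrial localization signal was codon-optimised, C-terminally His6-tagged, and expressed and purified from clpAPX-null E. coli. 1 μM enzyme, without AAA+ chaperone, was preincubated 30 min at 32 °C with compound or DMSO in 25 mM HEPES pH 7.6 buffer before adding 20 μM FITC-casein. Fluorescence (ex 490/em 525 nm) was read every 3 min over 3 h. ≥3 runs, ≥2 protein preparations.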
Chain of human ClpP (Q16740 57-277): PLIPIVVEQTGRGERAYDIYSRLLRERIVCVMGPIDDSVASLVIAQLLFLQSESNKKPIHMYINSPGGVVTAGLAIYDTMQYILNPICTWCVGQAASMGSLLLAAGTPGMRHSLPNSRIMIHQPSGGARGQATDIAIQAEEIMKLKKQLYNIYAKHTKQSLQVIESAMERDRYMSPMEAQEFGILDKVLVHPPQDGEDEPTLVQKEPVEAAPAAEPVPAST

For a further data set, the system named is D. melanogaster. Kind of data set: Toxicity. It is filed as in vivo, Drosophila melanogaster. The conditions noted are these: 0.25, 0.5, and 1.0 mM. Put shortly: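 Eggs from two different crosses collected for 8 hours in culture flasks on solid agar base (5% w/v) topped with live baker's yeast plus sugar.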
Another data set has as its target mouse ClpP (Mus musculus, UniProt O88696). The experiment in a line: In vitro casein degradation assay, mouse ClpP. It is filed as biochemical. Conditions: 1 μM ClpP. A digest of the protocol: as §1
A further data set has as its system E. coli K12. Kind of data set: Broth microdilution antibacterial assay, E. coli K12. The data set is classed as cell-based, Escherichia coli. The conditions noted are these: concentrations up to 256 μg/mL. On the technique in general: In broth dilution the organism is exposed to a series of concentrations in liquid medium.
Data set [4] has as its system epithelial cervix adenocarcinoma (HeLa 229) cells. The experiment in a line: Cytotoxicity assay. It is filed as cell-based, human. Conditions: 50 μg/mL, 24 h.

SMILES strings stand for the structures.

Chain of mouse ClpP (O88696 53-272): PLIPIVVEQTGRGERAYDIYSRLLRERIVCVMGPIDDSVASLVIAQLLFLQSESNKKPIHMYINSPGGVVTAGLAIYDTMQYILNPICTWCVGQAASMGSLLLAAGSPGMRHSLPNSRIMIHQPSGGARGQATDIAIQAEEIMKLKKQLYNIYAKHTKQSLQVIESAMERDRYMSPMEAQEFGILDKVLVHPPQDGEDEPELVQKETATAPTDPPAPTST
Chain of recombinant ClpP from E. coli (P0A6G7 15-207): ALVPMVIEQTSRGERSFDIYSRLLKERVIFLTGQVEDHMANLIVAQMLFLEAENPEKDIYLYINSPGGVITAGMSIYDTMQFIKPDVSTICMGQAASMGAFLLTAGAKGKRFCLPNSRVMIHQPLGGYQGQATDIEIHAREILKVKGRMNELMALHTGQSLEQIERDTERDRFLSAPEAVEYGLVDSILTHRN

For `CC(C)(C(=O)NCCCc1ccccc1)S(=O)(=O)c1ccc(C(F)(F)F)cn1` [Compound 2], the “antibacterial activity against H. influenzae” value in the data set on H. influenzae was 8 µg/mL. Besides, the “fold less potent than ADEP1” value in data set [1] is 10-20 fold. The “formation of infectious EBs” value in the data set on C. trachomatis is “drastic decrease”. In the data set with N. meningitidis, the “antibacterial activity against N. meningitidis” value was 16 µg/mL. Also, the “inhibitory activity against chlamydiae (Figure 5a)” value in data set [2] is reported as “good inhibitory activity”. For the same molecule, the “activation of E. coli ClpP in an enzymatic assay” value in the data set on E. coli ClpP is “activate”.

As to `CC(C)(C(=O)N1CCN(Cc2ccc(Cl)cc2)CC1)S(=O)(=O)c1ccc(C(F)(F)F)cn1` [Compound 40, 2-methyl-1-(4-(4-Chlorobenzyl)piperazin-1-yl)-2-((5-(trifluoromethyl)pyridin-2-yl)sulfonyl) propan-1-one], the bacterial death entry with S. aureus JE2 and in the data set with E. coli K12 was “bacterial death was not observed” each time. Also, the “cell toxicity to host cells” value in the data set with HEp-2 cells is “did not observe cell toxicity”. Also, the “ClpP-dependent casein degradation in the absence of a chaperone” value with ClpP is recorded as “enabled some species of ClpP to degrade casein”. Moreover, in data set [3], the “activation of E. coli ClpP” value is on record as “strong activator”. Further, the “activation of human ClpP” value on human ClpP is given as “did not activate”. Further, the “toxicity against D. melanogaster (survival rate)” value in the data set with D. melanogaster is “did not show toxicity”. Also, the “activation of mouse ClpP” value at mouse ClpP is given as “did not activate”. In addition, in data set [2] (12.5 μg/mL), the “inclusion yields lower than the untreated cells” value was “around 60%”. Moreover, the “impact on chlamydiae (infectious progeny, IFU)” value in data set [2] (50 μg/mL, added 8 h after infection, 24 h) is “remarkable impact”. The “mechanism of action (bacteriostatic or bactericidal)” value in data set [2] (50 μg/mL, washout experiment) was “bacteriostatic”. Besides, the “activity compared with penicillin” value in data set [2] (40 at 50 μg/mL, penicillin at 5 U/mL ~ 3 μg/mL) is given as “on par with penicillin”. For the same molecule, in data set [2] (40 at 50 μg/mL, spectinomycin at 128 μg/mL), the “activity compared with spectinomycin” value is given as “superior activity than spectinomycin”. In data set [2], the “inhibitory activity against chlamydiae (Figure 5a)” value is reported as “good inhibitory activity”. Also, in data set [4], the “toxicity towards HeLa 229 cells” value is “not toxic”.

The values above are taken from PMC10353488 (Journal of medicinal chemistry, 2020).
